Results from ChEMBL document CHEMBL1137675, “Convenient one-pot synthesis of novel 2-substituted benzimidazoles, tetrahydrobenzimidazoles and imidazoles and evaluation of their in vitro antibacterial and antifungal activities” (2009).
In brackets after ≈: the same amount, converted by molar mass.

Experiments:
Salmonella typhimurium = assay: Antibacterial activity against Salmonella Typhimurium MTCC 98 at 37 degC after 24 hrs by filter paper disk method; format: functional, Salmonella enterica subsp. enterica serovar Typhimurium; conditions: for MIC: Salmonella enterica, MTCC 98, 24 h
Procedure, shortened: (§1)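 Compounds were taken from a 1 mg/ml DMSO stock and serially diluted two-fold over a 300 to 18.75 range, then loaded onto sterile 8 mm paper discs. Bacteria were grown overnight in nutrient broth at 37 °C, pelleted, and resuspended in sterile NSS to 10⁵ cfu/ml. About 0.1 ml was spread on NA plates. Plates were incubated 24 h at 37 °C with a solvent control disc, and inhibition zone diameter was read in mm.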

Bacillus subtilis = assay: Antibacterial activity against Bacillus subtilis ATCC 6051 at 37 degC after 24 hrs by filter paper disk method; format: functional; conditions: for MIC: Bacillus subtilis, ATCC 6051, 24 h; procedure, shortened: as §1
Staphylococcus aureus = assay: Antibacterial activity against Staphylococcus aureus MSSA 22 at 37 degC after 24 hrs by filter paper disk method; format: functional; conditions: for MIC: Staphylococcus aureus, MSSA 22, 24 h; procedure, shortened: as §1
Escherichia coli = assay: Antibacterial activity against Escherichia coli K-12 at 37 degC after 24 hrs by filter paper disk method; format: functional; conditions: for MIC: Escherichia coli, K-12, 24 h; procedure, shortened: as §1
Candida albicans = assay: Antifungal activity against Candida albicans IOA-109 at 37 degC after 18 to 48 hrs; format: functional; conditions: for MIC: Candida albicans, IOA-109
Aspergillus niger = assay: Antifungal activity against Aspergillus niger at 28 degC after 72 hrs; format: functional; conditions: for MIC: Aspergillus niger, 72 h
Procedure, shortened: (§2)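 Filamentous fungi were kept on SDA at 28 °C. Spores from 7-day cultures were suspended in sterile normal saline to about 10⁵ cfu/ml, and about 0.1 ml was spread on SDA plates. Compounds were serially diluted two-fold in DMSO and impregnated on 8 mm discs, with a solvent control disc on each plate. Plates were held at 28 °C for 72 h or more, and inhibition zone diameter was read in mm.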

Trichoderma viride = assay: Antifungal activity against Trichoderma viride at 28 degC after 72 hrs; format: functional; conditions: for MIC: Trichoderma viride, 72 h; procedure, shortened: as §2
Penicillium sp. = assay: Antifungal activity against Penicillium sp. at 28 degC after 72 hrs; format: functional; conditions: for MIC: Penicillium sp., 72 h; procedure, shortened: as §2
Helminthosporium = assay: Antifungal activity against Helminthosporium oryzae 2537 ICAR at 28 degC after 72 hrs; format: functional; conditions: for MIC: Helminthosporium, 72 h; procedure, shortened: as §2

| Compound | diameter of the inhibition zone (DIZ) (Salmonella typhimurium) | MIC (Salmonella typhimurium) | diameter of the inhibition zone (DIZ) (Bacillus subtilis) | MIC (Bacillus subtilis) | diameter of the inhibition zone (DIZ) (Staphylococcus aureus) | MIC (Staphylococcus aureus) | diameter of the inhibition zone (DIZ) (Escherichia coli) | MIC (Escherichia coli) | diameter of the inhibition zone (DIZ) (Candida albicans) | MIC (Candida albicans) | diameter of the inhibition zone (DIZ) (Aspergillus niger) | MIC (Aspergillus niger) | diameter of the inhibition zone (DIZ) (Trichoderma viride) | MIC (Trichoderma viride) | diameter of the inhibition zone (DIZ) (Penicillium sp.) | MIC (Penicillium sp.) | diameter of the inhibition zone (DIZ) (Helminthosporium) | MIC (Helminthosporium) |
| --- | --- | --- | --- | --- | --- | --- | --- | --- | --- | --- | --- | --- | --- | --- | --- | --- | --- | --- |
| CCCCCC[C@@H](O)C/C=C\CCCCCCCc1nc2cc([N+](=O)[O-])ccc2[nH]1 | 12 mm | 37.5 µg/mL (≈ 90.2 µM) | 21 mm | 37.5 µg/mL (≈ 90.2 µM) | 19 mm | 37.5 µg/mL (≈ 90.2 µM) | 16 mm | 37.5 µg/mL (≈ 90.2 µM) | 19 mm | 37.5 µg/mL (≈ 90.2 µM) | 16 mm | 37.5 µg/mL (≈ 90.2 µM) | 9 mm | 37.5 µg/mL (≈ 90.2 µM) | 19 mm | 37.5 µg/mL (≈ 90.2 µM) | 15 mm | 75 µg/mL (≈ 180 µM) |
| CCCCC/C=C\CC[C@H](O)CCCCCCCc1ncc[nH]1 | 12 mm | 75 µg/mL (≈ 234 µM) | 19 mm | 37.5 µg/mL (≈ 117 µM) | 15 mm | 150 µg/mL (≈ 468 µM) | 12 mm | 150 µg/mL (≈ 468 µM) | 18 mm | 75 µg/mL (≈ 234 µM) | 14 mm | 150 µg/mL (≈ 468 µM) | 6 mm | 75 µg/mL (≈ 234 µM) | 19 mm | 150 µg/mL (≈ 468 µM) | 12 mm | 150 µg/mL (≈ 468 µM) |
| CCCCCC[C@@H](O)C/C=C\CCCCCCCc1ncc[nH]1 | 12 mm | 75 µg/mL (≈ 234 µM) | 18 mm | 37.5 µg/mL (≈ 117 µM) | 15 mm | 150 µg/mL (≈ 468 µM) | 12 mm | 150 µg/mL (≈ 468 µM) | 18 mm | 75 µg/mL (≈ 234 µM) | 13 mm | 150 µg/mL (≈ 468 µM) | 6 mm | 75 µg/mL (≈ 234 µM) | 18 mm | 150 µg/mL (≈ 468 µM) | 13 mm | 150 µg/mL (≈ 468 µM) |
| CCCCCC[C@@H](O)C/C=C\CCCCCCCc1nc2c([nH]1)CCCC2 | 12 mm | 75 µg/mL (≈ 200 µM) | 19 mm | 75 µg/mL (≈ 200 µM) | 17 mm | 75 µg/mL (≈ 200 µM) | 15 mm | 150 µg/mL (≈ 400 µM) | 17 mm | 75 µg/mL (≈ 200 µM) | 12 mm | 37.5 µg/mL (≈ 100 µM) | 7 mm | 37.5 µg/mL (≈ 100 µM) | 16 mm | 75 µg/mL (≈ 200 µM) | 11 mm | 150 µg/mL (≈ 400 µM) |
| C=CCCCCCCCCc1nc2c([nH]1)CCCC2 | 11 mm | 75 µg/mL (≈ 288 µM) | 18 mm | 75 µg/mL (≈ 288 µM) | 18 mm | 75 µg/mL (≈ 288 µM) | 17 mm | 37.5 µg/mL (≈ 144 µM) | 18 mm | 75 µg/mL (≈ 288 µM) | 12 mm | 37.5 µg/mL (≈ 144 µM) | 7 mm | 37.5 µg/mL (≈ 144 µM) | 18 mm | 75 µg/mL (≈ 288 µM) | 11 mm | 150 µg/mL (≈ 576 µM) |
| CCCCCCCC/C=C\CCCCCCCc1nc2ccccc2[nH]1 | 14 mm | 75 µg/mL (≈ 212 µM) | 21 mm | 75 µg/mL (≈ 212 µM) | 18 mm | 150 µg/mL (≈ 423 µM) | 16 mm | 150 µg/mL (≈ 423 µM) | 19 mm | 75 µg/mL (≈ 212 µM) | 16 mm | 150 µg/mL (≈ 423 µM) | 6 mm | 75 µg/mL (≈ 212 µM) | 18 mm | 75 µg/mL (≈ 212 µM) | 12 mm | 150 µg/mL (≈ 423 µM) |
| CCCCCCCC/C=C/CCCCCCCc1ncc[nH]1 | 11 mm | 75 µg/mL (≈ 246 µM) | 19 mm | 37.5 µg/mL (≈ 123 µM) | 15 mm | 150 µg/mL (≈ 493 µM) | 11 mm | 150 µg/mL (≈ 493 µM) | 18 mm | 75 µg/mL (≈ 246 µM) | 12 mm | 150 µg/mL (≈ 493 µM) | 4 mm | 75 µg/mL (≈ 246 µM) | 17 mm | 150 µg/mL (≈ 493 µM) | 12 mm | 150 µg/mL (≈ 493 µM) |
| CCCCCCCC/C=C/CCCCCCCc1nc2cc([N+](=O)[O-])ccc2[nH]1 | 11 mm | 37.5 µg/mL (≈ 93.8 µM) | 20 mm | 37.5 µg/mL (≈ 93.8 µM) | 21 mm | 37.5 µg/mL (≈ 93.8 µM) | 20 mm | 75 µg/mL (≈ 188 µM) | 19 mm | 37.5 µg/mL (≈ 93.8 µM) | 15 mm | 37.5 µg/mL (≈ 93.8 µM) | 8 mm | 37.5 µg/mL (≈ 93.8 µM) | 18 mm | 37.5 µg/mL (≈ 93.8 µM) | 12 mm | 75 µg/mL (≈ 188 µM) |
| CCCCCCCC/C=C/CCCCCCCc1nc2cc(Cl)ccc2[nH]1 | 15 mm | 37.5 µg/mL (≈ 96.4 µM) | 18 mm | 75 µg/mL (≈ 193 µM) | 20 mm | 37.5 µg/mL (≈ 96.4 µM) | 18 mm | 75 µg/mL (≈ 193 µM) | 18 mm | 37.5 µg/mL (≈ 96.4 µM) | 15 mm | 37.5 µg/mL (≈ 96.4 µM) | 9 mm | 37.5 µg/mL (≈ 96.4 µM) | 19 mm | 37.5 µg/mL (≈ 96.4 µM) | 16 mm | 75 µg/mL (≈ 193 µM) |
| CCCCC/C=C\CC[C@H](O)CCCCCCCc1nc2cc([N+](=O)[O-])ccc2[nH]1 | 13 mm | 37.5 µg/mL (≈ 90.2 µM) | 22 mm | 37.5 µg/mL (≈ 90.2 µM) | 19 mm | 37.5 µg/mL (≈ 90.2 µM) | 18 mm | 37.5 µg/mL (≈ 90.2 µM) | 19 mm | 37.5 µg/mL (≈ 90.2 µM) | 14 mm | 37.5 µg/mL (≈ 90.2 µM) | 9 mm | 37.5 µg/mL (≈ 90.2 µM) | 19 mm | 37.5 µg/mL (≈ 90.2 µM) | 14 mm | 75 µg/mL (≈ 180 µM) |
